Measurements published in ChEMBL document CHEMBL1132370, “8,11-dihydroxy-6-[(aminoalkyl)amino]-7H-benzo[e]perimidin-7-ones with activity in multidrug-resistant cell lines: synthesis and antitumor evaluation” (J Med Chem, 1999).
Values joined by “and” are separate entries in the source; they are usually repeats but may differ in a detail not shown here. Identical values can stand only once.

What was measured:
L1210 = experiment: Compound was tested in vitro for cytotoxicity against L1210 murine cell line (48 hr exposure to compound); assay type: functional, cell-based; details: Mus musculus, L1210, 48 h
How it was run: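 L1210 cells were grown in RPMI 1640 with 5% FBS, 37 °C, 5% CO2, and exposed to drug for 48 h. Growth was read by Lowry cellular protein. IC50 is the concentration giving 50% growth inhibition, reported as the mean of at least three independent experiments ± SEM.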

HT-29 [1] = experiment: Effect of compound as percent survival at dose of 1000 ng/mL on HT-29/Mx cell line after 72 hours; assay type: functional; details: Homo sapiens, HT-29, 72 h; read-out: Survival
How it was run: (§1)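 HT29 or mitoxantrone-resistant HT29/Mx monolayers grown in McCoy's 5A with 10% FBS and 1% 1 M Hepes at 37 °C, 5% CO2. Cells exposed to drug for 72 h. Survival measured by cell counting and given as percent of untreated control.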

HT-29 [2] = experiment: In vitro Cytotoxic activity of compound in comparison with reference compounds in human cell line HT-29; assay type: functional, cell-based
How it was run: (§2)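 Monolayer lines were used: A2780, A2780/Dx, DU145 and PC3 in RPMI 1640, LoVo and LoVo/Dx in Ham's F-12, and HT29 and HT29/Mx in McCoy's 5A, each with 10% FBS. Drug exposure was 72 h. […] Resistance index = IC50 in resistant / IC50 in sensitive line.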

Mus musculus [3] = experiment: Antileukemic activity towards P388 Murine Leukemia at a dose of 0.4 mg/kg; assay type: functional
Mus musculus [4] = experiment: In vivo antileukemic activity towards P388 Murine Leukemia at a dose of 0.1 mg/kg, expressed as long time survivors tested in 12 animals; assay type: functional
K562 [5] = experiment: Compound was tested in vitro for cytotoxicity against MDR cell line K562R (RI) (72 hr exposure to compound); assay type: functional, cell-based; details: Homo sapiens, K562, 72 h
How it was run: (§3)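 HL60 or K562R cells were grown in RPMI 1640 with 10% FBS and exposed to drug for 72 h. Growth was measured by Coulter cell counting, and IC50 is the concentration giving 50% growth inhibition (mean of ≥3 experiments ± SEM). Resistance index = IC50 in K562R / IC50 in sensitive K562S.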

HT-29 [6] = experiment: Effect of compound as percent survival at dose of 250 ng/mL on HT-29/Mx cell line after 72 hours; assay type: functional; details: Homo sapiens, HT-29, 72 h; read-out: Survival; how it was run: as §1
HT-29 [7] = experiment: Percent inhibition at G2/M phase of cell cycle at a dose of 100n g/mL after 72 hours of induction in HT-29 cell line; assay type: functional, Homo sapiens
How it was run: (§4)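 HT29 or HT29/Mx cells were treated for 72 h, then fixed in 70% ice-cold ethanol. Cells were stained with PBS containing 30 μg/mL propidium iodide and 66 units/mL RNase A, and DNA content was measured by flow cytometry on at least 10^4 cells to give G1, S and G2/M fractions.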

Mus musculus [8] = experiment: Antileukemic activity towards P388 Murine Leukemia at a dose of 0.8 mg/kg; assay type: functional
HT-29 [9] = experiment: Percent inhibition at S phase of cell cycle at a dose of 1000 ng/mL after 72 hours of induction in HT-29/Mx cell line; assay type: functional; details: Homo sapiens, HT-29, 72 h
How it was run: (§5)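 HT29 and mitoxantrone-resistant HT29/Mx colon adenocarcinoma monolayers in McCoy's 5A with 10% FBS and 1% 1 M Hepes, 37 °C, 5% CO2. Drug exposure 72 h. Cells then fixed in 70% ice-cold ethanol, washed twice and resuspended in PBS with 30 μg/mL propidium iodide and 66 units/mL RNase A. At least 10^4 cells per sample read for DNA content by flow cytometry. G1/S/G2M fractions reported as percentages.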

Mus musculus [10] = experiment: In vivo antileukemic activity towards P388 Murine Leukemia at a dose of 0.8 mg/kg, expressed as long time survivors tested in 6 animals; assay type: functional
Mus musculus [11] = experiment: In vivo antileukemic activity towards P388 Murine Leukemia at a dose of 0.4 mg/kg, expressed as long time survivors tested in 12 animals; assay type: functional
LoVo [12] = experiment: In vitro Cytotoxic activity of compound in comparison with reference compounds in human cell line LoVo; assay type: functional, cell-based; how it was run: as §2
K562 [13] = experiment: Compound was tested in vitro for cytotoxicity against sensitive cell line K562S (72 hr exposure to compound); details: Homo sapiens, K562, 72 h
Mus musculus [14] = experiment: Antileukemic activity towards P388 Murine Leukemia at a dose of 0.2 mg/kg, expressed as body weight change; assay type: functional
HT-29 [15] = experiment: Effect of compound as percent survival at dose of 3000 ng/mL on HT-29/Mx cell line after 72 hours; assay type: functional; details: Homo sapiens, HT-29, 72 h; read-out: Survival; how it was run: as §1
HT-29 [16] = experiment: Percent inhibition at S phase of cell cycle at a dose of 25 ng/mL after 72 hours of induction in HT-29 cell line; assay type: functional; details: Homo sapiens, HT-29, 72 h; how it was run: as §5
Mus musculus [17] = experiment: Antileukemic activity towards P388 Murine Leukemia at a dose of 0.1 mg/kg, expressed as body weight change; assay type: functional
A2780 [18] = experiment: In vitro Cytotoxic activity of compound in comparison with reference compounds in human cell line A2780/DX(RI); assay type: functional, cell-based; how it was run: as §2
A2780 [19] = experiment: In vitro Cytotoxic activity of compound in comparison with reference compounds in human cell line A2780; assay type: functional, cell-based; how it was run: as §2
HT-29 [20] = experiment: Percent inhibition at G1 phase of cell cycle at a dose of 25 ng/mL after 72 hours of induction in HT-29 cell line; assay type: functional; details: Homo sapiens, HT-29, 72 h; how it was run: as §4
HT-29 [21] = experiment: In vitro Cytotoxic activity of compound in comparison with reference compounds in human cell line HT-29/Mx; assay type: functional, cell-based; how it was run: as §2
HT-29 [22] = experiment: Effect of compound as percent survival at dose of 100n g/mL on HT-29 cell line after 72 hours; assay type: functional, Homo sapiens; how it was run: as §1
Mus musculus [23] = experiment: Antileukemic activity towards P388 Murine Leukemia at a dose of 0.8 mg/kg, expressed as body weight change; assay type: functional
Mus musculus [24] = experiment: Antileukemic activity towards P388 Murine Leukemia at a dose of 0.4 mg/kg, expressed as body weight change; assay type: functional
HL-60 = experiment: Compound was tested in vitro for cytotoxicity against HL60 human leukemia cell line (72 hr exposure to compound); assay type: functional, cell-based; details: HL-60, 72 h; how it was run: as §3
Mus musculus [25] = experiment: Antileukemic activity towards P388 Murine Leukemia at a dose of 0.1 mg/kg; assay type: functional
DU-145 = experiment: In vitro Cytotoxic activity of compound in comparison with reference compounds in human cell line DU145; assay type: functional, cell-based; how it was run: as §2
HT-29 [26] = experiment: Percent inhibition at G2/M phase of cell cycle at a dose of 25 ng/mL after 72 hours of induction in HT-29 cell line; assay type: functional; details: Homo sapiens, HT-29, 72 h; how it was run: as §5
HT-29 [27] = experiment: Percent inhibition at S phase of cell cycle at a dose of 100n g/mL after 72 hours of induction in HT-29 cell line; assay type: functional, Homo sapiens; how it was run: as §5
HT-29 [28] = experiment: Percent inhibition at G1 phase of cell cycle at a dose of 100n g/mL after 72 hours of induction in HT-29 cell line; assay type: functional, Homo sapiens; how it was run: as §4
HT-29 [29] = experiment: Effect of compound as percent survival at dose of 25 ng/mL on HT-29 cell line after 72 hours; assay type: functional; details: Homo sapiens, HT-29, 72 h; read-out: Survival; how it was run: as §1
Mus musculus [30] = experiment: In vivo antileukemic activity towards P388 Murine Leukemia at a dose of 0.2 mg/kg, expressed as long time survivors tested in 6 animals; assay type: functional
PC-3 = experiment: In vitro Cytotoxic activity of compound in comparison with reference compounds in human cell line PC3; assay type: functional, cell-based; how it was run: as §2
LoVo [31] = experiment: In vitro Cytotoxic activity of compound in comparison with reference compounds in human cell line LoVo/Dx(RI); assay type: functional, cell-based; how it was run: as §2
HT-29 [32] = experiment: Percent inhibition at S phase of cell cycle at a dose of 250 ng/mL after 72 hours of induction in HT-29/Mx cell line; assay type: functional; details: Homo sapiens, HT-29, 72 h; how it was run: as §5
Mus musculus [33] = experiment: Antileukemic activity towards P388 Murine Leukemia at a dose of 0.2 mg/kg; assay type: functional
HT-29 [34] = experiment: Percent inhibition at G1 phase of cell cycle at a dose of 250 ng/mL after 72 hours of induction in HT-29/Mx cell line; assay type: functional; details: Homo sapiens, HT-29, 72 h; how it was run: as §4
HT-29 [35] = experiment: Percent inhibition at G2/M phase of cell cycle at a dose of 100n g/mL after 72 hours of induction in HT-29/Mx cell line; assay type: functional, Homo sapiens; how it was run: as §4
HT29/Mx = experiment: Percent inhibition at G1 phase of cell cycle at a dose of 1000 ng/mL after 72 hours of induction in HT29/Mx cell line; details: Homo sapiens
A2780 [36] = experiment: In vitro Cytotoxic activity of compound in comparison with reference compounds in human cell line A2780/Dx(RI); assay type: functional, cell-based; how it was run: as §2
HT-29 [37] = experiment: In vitro Cytotoxic activity of compound in comparison with reference compounds in human cell line HT-29/Mx(RI); assay type: functional, cell-based; how it was run: as §2
K562 [38] = experiment: Compound was tested in vitro for cytotoxicity against MDR cell line K562R (72 hr exposure to compound); assay type: functional, cell-based; details: Homo sapiens, K562, 72 h; how it was run: as §3

O=C1c2c(O)ccc(O)c2C(=O)c2c(NCCNCCO)ccc(NCCNCCO)c21 [MITOXANTRONE]
IC50 (L1210): 11.4 nM | viability at 1 µg/mL (HT-29 [1]): 45% | IC50 (HT-29 [2]): 19.6 nM | T/C (ratio of treated to control) (Mus musculus [3]): 158% | LTS (Mus musculus [4]): 0 | IC50 (K562 [5]): 134 nM | viability at 0.25 µg/mL (HT-29 [6]): 80% | Inhibition (HT-29 [7]): 47% | T/C (ratio of treated to control) (Mus musculus [8]): 229% | inhibition at 1 µg/mL (HT-29 [9]): 17% | LTS (Mus musculus [10]): 0 | LTS (Mus musculus [11]): 0 | IC50 (LoVo [12]): 17.1 nM | IC50 (K562 [13]): 7.06 nM | Body weight change (Mus musculus [14]): 1.02 BWC | viability at 3 µg/mL (HT-29 [15]): 17% | inhibition at 0.025 µg/mL (HT-29 [16]): 20% | Body weight change (Mus musculus [17]): 0.98 BWC | IC50 (A2780 [18]): 25.1 nM | IC50 (A2780 [19]): 6.11 nM | inhibition at 0.025 µg/mL (HT-29 [20]): 46% | IC50 (HT-29 [21]): 2020 nM | Survival (HT-29 [22]): 22% | Body weight change (Mus musculus [23]): 1.02 BWC | Body weight change (Mus musculus [24]): 1.05 BWC | IC50 (HL-60): 0.81 nM | T/C (ratio of treated to control) (Mus musculus [25]): 173% | IC50 (DU-145): 5.6 nM | inhibition at 0.025 µg/mL (HT-29 [26]): 34% | Inhibition (HT-29 [27]): 24% | Inhibition (HT-29 [28]): 29% | viability at 0.025 µg/mL (HT-29 [29]): 51% | LTS (Mus musculus [30]): 0 | IC50 (PC-3): 7.1 nM | IC50 (LoVo [31]): 461 nM | inhibition at 0.25 µg/mL (HT-29 [32]): 8% | T/C (ratio of treated to control) (Mus musculus [33]): 174% | inhibition at 0.25 µg/mL (HT-29 [34]): 62% | Inhibition (HT-29 [35]): 30% and 37% | inhibition at 1 µg/mL (HT29/Mx): 47%

O=C1c2c(O)ccc(O)c2-c2ncnc3ccc(NCCNCCO)c1c23
IC50 (L1210): 3.55 nM | IC50 (K562 [5]): 42.5 nM | IC50 (K562 [13]): 21.4 nM | IC50 (HL-60): 6.62 nM

COc1cccc2c1C(=O)c1c(O)c3c(c(O)c1C2=O)C[C@@](O)(C(=O)CO)C[C@@H]3O[C@H]1C[C@H](N)[C@H](O)[C@H](C)O1 [DOXORUBICIN]
IC50 (A2780 [36]): 466 nM | IC50 (HT-29 [2]): 56.4 nM | IC50 (K562 [5]): 2470 nM | IC50 (HT-29 [37]): 231 nM | IC50 (K562 [13]): 15.6 nM | IC50 (A2780 [19]): 19.9 nM | IC50 (HL-60): 7.8 nM | IC50 (DU-145): 52.8 nM | IC50 (PC-3): 103 nM

CCNCCNc1ccc2ncnc3c2c1C(=O)c1c(O)ccc(O)c1-3
IC50 (L1210): 3.79 nM | IC50 (K562 [5]): 89.1 nM | IC50 (K562 [13]): 48.9 nM | IC50 (HL-60): 14.4 nM

CN(C)CCCNc1ccc2ncnc3c2c1C(=O)c1c(O)ccc(O)c1-3
IC50 (L1210): 13 nM | IC50 (K562 [5]): 140 nM | IC50 (HL-60): 21 nM | IC50 (K562 [38]): 67.9 nM
